Measurements published in ChEMBL document CHEMBL3853327 (J Med Chem, 2016).

Tests used:
[1] = Selectivity index, ratio of CC50 for human mock-infected MT4 cells to EC50 for HIV1 3B harboring reverse transcriptase K103N mutant infected in human MT4 cells; assay type: toxicity, cell-based; details: MT4 cells (mock-infected for CC50, HIV-1 infected for EC50)
How it was run: (§1)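 Selectivity index is CC50/EC50. CC50 is the concentration that reduces OD540 of mock-infected MT-4 cells by 50% in the 5-day MTT assay. EC50 is the 50% protection from virus-induced cytopathicity, measured in parallel on infected wells.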

[2] = test system: Human immunodeficiency virus 1; test: Antiviral activity against HIV1 3B harboring reverse transcriptase F227L/V106A double mutant infected in human MT4 cells assessed as protection against virus induced cytotoxicity after 5 days by MTT assay; assay type: functional, cell-based; details: Human immunodeficiency virus 1, 3B, MT4, 120 h
How it was run: (§2)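 MTT cytopathicity assay in MT-4 cells (6 × 10^5 cells/mL). Compounds serially diluted 5-fold in triplicate wells, run in parallel on infected and mock-infected cells. Virus added at 100−300 CCID50 per well. Viability read spectrophotometrically at 540 and 690 nm after 5 days, using the median OD of three wells. EC50 is the concentration giving 50% protection from viral cytopathogenicity.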

[3] = test system: Human immunodeficiency virus 1; test: Antiviral activity against HIV1 3B harboring reverse transcriptase Y188L mutant infected in human MT4 cells assessed as protection against virus induced cytotoxicity after 5 days by MTT assay; assay type: functional, cell-based; details: Human immunodeficiency virus 1, 3B, MT4, 120 h; how it was run: as §2
[4] = Selectivity index, ratio of CC50 for human mock-infected MT4 cells to EC50 for HIV1 3B harboring reverse transcriptase F227L/V106A double mutant infected in human MT4 cells; assay type: toxicity, cell-based; details: MT4 cells (mock-infected for CC50, HIV-1 infected for EC50); how it was run: as §1
[5] = Selectivity index, ratio of CC50 for human mock-infected MT4 cells to EC50 for wild type HIV1 3B harboring reverse transcriptase infected in human MT4 cells; assay type: toxicity, cell-based; details: MT4 cells (mock-infected for CC50, HIV-1 infected for EC50); how it was run: as §1
[6] = Cytotoxicity against human mock-infected MT4 cells assessed as reduction in cell viability after 5 days by MTT assay; assay type: toxicity, cell-based
How it was run: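 Mock-infected MT-4 cells (6 × 10^5 cells/mL at seeding) with serial 5-fold compound dilutions in triplicate wells. Viability read by MTT after 5 days, absorbance at 540 and 690 nm, median OD of three wells. CC50 is the concentration reducing OD540 of mock-infected cells by 50%.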

[7] = test system: Human immunodeficiency virus 1; test: Antiviral activity against HIV1 3B harboring reverse transcriptase L100I mutant infected in human MT4 cells assessed as protection against virus induced cytotoxicity after 5 days by MTT assay; assay type: functional, cell-based; details: Human immunodeficiency virus 1, 3B, MT4, 120 h; how it was run: as §2
[8] = test system: Human immunodeficiency virus 1; test: Potency index, ratio of ETV EC50 to compound EC50 for HIV1 3B harboring reverse transcriptase E138K mutant infected in human MT4 cells; assay type: functional
[9] = Selectivity index, ratio of CC50 for human mock-infected MT4 cells to EC50 for HIV1 3B harboring reverse transcriptase L100I mutant infected in human MT4 cells; assay type: toxicity, cell-based; details: MT4 cells (mock-infected for CC50, HIV-1 infected for EC50); how it was run: as §1
[10] = test system: Human immunodeficiency virus 1; test: Potency index, ratio of ETV EC50 to compound EC50 for HIV1 3B harboring reverse transcriptase Y181C mutant infected in human MT4 cells; assay type: functional
[11] = Antiviral activity against HIV2 ROD harboring reverse transcriptase infected in human MT4 cells assessed as protection against virus induced cytotoxicity after 5 days by MTT assay; assay type: functional, cell-based, Human immunodeficiency virus type 2 (ISOLATE ROD); details: Human immunodeficiency virus 2, MT4, 120 h; how it was run: as §2
[12] = Selectivity index, ratio of CC50 for human mock-infected MT4 cells to EC50 for HIV1 RES056 harboring reverse transcriptase K103N/Y181C double mutant infected in human MT4 cells; assay type: toxicity, cell-based; details: MT4 cells (mock-infected for CC50, HIV-1 infected for EC50); how it was run: as §1
[13] = Selectivity index, ratio of CC50 for human mock-infected MT4 cells to EC50 for HIV1 3B harboring reverse transcriptase E138K mutant infected in human MT4 cells; assay type: toxicity, cell-based; details: MT4 cells (mock-infected for CC50, HIV-1 infected for EC50); how it was run: as §1
[14] = test system: Human immunodeficiency virus 1; test: Antiviral activity against HIV1 3B harboring reverse transcriptase Y181C mutant infected in human MT4 cells assessed as protection against virus induced cytotoxicity after 5 days by MTT assay; assay type: functional, cell-based; details: Human immunodeficiency virus 1, 3B, MT4, 120 h
How it was run: as §2, with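 “wells.” for “wells. EC50 is the concentration giving 50% protection from viral cytopathogenicity.”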

[15] = Selectivity index, ratio of CC50 for human mock-infected MT4 cells to EC50 for HIV1 3B harboring reverse transcriptase Y181C mutant infected in human MT4 cells; assay type: toxicity, cell-based; details: MT4 cells (mock-infected for CC50, HIV-1 infected for EC50); how it was run: as §1
[16] = test system: Human immunodeficiency virus 1; test: Potency index, ratio of ETV EC50 to compound EC50 for HIV1 3B harboring reverse transcriptase YI88L mutant infected in human MT4 cells; assay type: functional
[17] = test system: Human immunodeficiency virus 1; test: Antiviral activity against HIV1 3B harboring reverse transcriptase E138K mutant infected in human MT4 cells assessed as protection against virus induced cytotoxicity after 5 days by MTT assay; assay type: functional, cell-based; details: Human immunodeficiency virus 1, 3B, MT4, 120 h; how it was run: as §2
[18] = test system: Human immunodeficiency virus 1; test: Antiviral activity against HIV1 3B harboring reverse transcriptase K103N mutant infected in human MT4 cells assessed as protection against virus induced cytotoxicity after 5 days by MTT assay; assay type: functional, cell-based; details: Human immunodeficiency virus 1, 3B, MT4, 120 h; how it was run: as §2
[19] = test system: Human immunodeficiency virus 1; test: Antiviral activity against wild type HIV1 3B harboring reverse transcriptase infected in human MT4 cells assessed as protection against virus induced cytotoxicity after 5 days by MTT assay; assay type: functional, cell-based; details: Human immunodeficiency virus 1, 3B, MT4, 120 h
How it was run: as §2, with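 “wells.” for “wells. EC50 is the concentration giving 50% protection from viral cytopathogenicity.”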

[20] = Selectivity index, ratio of CC50 for human mock-infected MT4 cells to EC50 for HIV1 3B harboring reverse transcriptase Y188L mutant infected in human MT4 cells; assay type: toxicity, cell-based; details: MT4 cells (mock-infected for CC50, HIV-1 infected for EC50); how it was run: as §1
[21] = Inhibition of recombinant wild type HIV1 reverse transcriptase using DIG-dUTP/biotin-dUTP/dTTP assessed as suppression of biotin-dUTP incorporation after 1 hr by ELISA; parameters: species or system Human immunodeficiency virus 1
How it was run: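 Recombinant WT HIV-1 RT in a Roche colorimetric kit: template plus DIG-dUTP, biotin-dUTP and dTTP, ±inhibitor, 1 h at 37 °C. Product captured on streptavidin plate 1 h at 37 °C, anti-DIG-POD 1 h at 37 °C, ABTS developed at 25 °C, read at OD405. IC50 is the concentration inhibiting biotin-dUTP incorporation by 50%.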

[22] = molecular target: Human immunodeficiency virus type 1 reverse transcriptase (Human immunodeficiency virus 1, UniProt Q72547, K103N/Y181C); test: Inhibition of recombinant HIV1 reverse transcriptase K103N/Y181C double mutant using DIG-dUTP/biotin-dUTP/dTTP assessed as suppression of biotin-dUTP incorporation after 1 hr by ELISA
[23] = test system: Human immunodeficiency virus 1; test: Fold resistance, ratio of IC50 for recombinant HIV1 reverse transcriptase K103N/Y181C double mutant to IC50 for wild type HIV1 reverse transcriptase
How it was run: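 Ratio of mutant to WT IC50. Recombinant WT and K103N/Y181C RT were assayed with a kit: template plus DIG-dUTP, biotin-dUTP and dTTP, with or without inhibitor, 1 h at 37 °C. Product was captured on streptavidin, detected with anti-DIG-POD and ABTS, and read at 405 nm. IC50 is the concentration inhibiting biotin-dUTP incorporation by 50%.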

## CNS(=O)(=O)c1ccc(CN2CCC(Nc3nc(Oc4c(C)cc(C#N)cc4C)c4sccc4n3)CC2)cc1
[1]
  selectivity ratio: 2880
[2]
  EC50: 4.1 nM
[3]
  EC50: 6.8 nM
[4]
  selectivity ratio: 1090
[5]
  selectivity ratio: 2790
[6]
  CC50 at 120 h: 4420 nM
[7]
  EC50: 4.5 nM
[8]
  Ratio EC50: 2
[9]
  selectivity ratio: 972
[10]
  Ratio EC50: 2
[11]
  EC50: > 4420 nM
[12]
  selectivity ratio: 136
[13]
  selectivity ratio: 665
[14]
  EC50: 4.8 nM
[15]
  selectivity ratio: 911
[16]
  Ratio EC50: 2
[17]
  EC50: 6.6 nM
[18]
  EC50: 1.5 nM
[19]
  EC50: 1.5 nM
[20]
  selectivity ratio: 647

## Cc1cc(C#N)cc(C)c1Oc1nc(NC2CCN(Cc3ccc(NS(C)(=O)=O)cc3)CC2)nc2ccsc12
[1]
  selectivity ratio: 35700
[2]
  EC50: 32.2 nM
[3]
  EC50: 8.2 nM
[4]
  selectivity ratio: 2120
[5]
  selectivity ratio: 44200
[6]
  CC50 at 120 h: 68300 nM
[7]
  EC50: 13.6 nM
[8]
  Ratio EC50: 2
[9]
  selectivity ratio: 5020
[10]
  Ratio EC50: 2
[11]
  EC50: > 68300 nM
[12]
  selectivity ratio: 261
[13]
  selectivity ratio: 9900
[14]
  EC50: 6.9 nM
[15]
  selectivity ratio: 9890
[16]
  Ratio EC50: 2
[17]
  EC50: 6.9 nM
[18]
  EC50: 1.9 nM
[19]
  EC50: 1.5 nM
[20]
  selectivity ratio: 8870

## Cc1cc(C#N)cc(C)c1Oc1nc(NC2CCN(Cc3ccc(C(N)=O)cc3)CC2)nc2ccsc12
[1]
  selectivity ratio: 53800
[2]
  EC50: 10.7 nM
[3]
  EC50: 8.6 nM
[4]
  selectivity ratio: 8860
[5]
  selectivity ratio: 66900
[6]
  CC50 at 120 h: 95400 nM
[7]
  EC50: 10.8 nM
[8]
  Ratio EC50: 2
[9]
  selectivity ratio: 8760
[10]
  Ratio EC50: 2
[11]
  EC50: > 95400 nM
[12]
  selectivity ratio: 1110
[13]
  selectivity ratio: 21300
[14]
  EC50: 5.3 nM
[15]
  selectivity ratio: 18100
[16]
  Ratio EC50: 2
[17]
  EC50: 4.5 nM
[18]
  EC50: 1.8 nM
[19]
  EC50: 1.4 nM
[20]
  selectivity ratio: 11100

## Cc1cc(C)c(Oc2nc(NC3CCN(Cc4ccc(S(C)(=O)=O)cc4)CC3)nc3ccsc23)c(C)c1
[1]
  selectivity ratio: 548
[2]
  EC50: 23.9 nM
[21]
  IC50: 650 nM
[3]
  EC50: 32.2 nM
[4]
  selectivity ratio: 81
[5]
  selectivity ratio: 595
[22]
  IC50: 2500 nM
[6]
  CC50 at 120 h: 3420 nM
[7]
  EC50: 23.9 nM
[9]
  selectivity ratio: 143
[11]
  EC50: > 3420 nM
[12]
  selectivity ratio: 12
[13]
  selectivity ratio: 187
[14]
  EC50: 28.9 nM
[23]
  Ratio IC50: 3.84
[15]
  selectivity ratio: 118
[17]
  EC50: 18.2 nM
[18]
  EC50: 6.2 nM
[19]
  EC50: 5.7 nM
[20]
  selectivity ratio: 106

## Cc1cc(C#N)cc(C)c1Oc1nc(NC2CCN(Cc3ccc(S(C)(=O)=O)cc3)CC2)nc2ccsc12
[1]
  selectivity ratio: 1800
[2]
  EC50: 44 nM
[21]
  IC50: 1510 nM
[3]
  EC50: 41 nM
[4]
  selectivity ratio: 507
[5]
  selectivity ratio: 1000
[22]
  IC50: 2830 nM
[6]
  CC50 at 120 h: 22300 nM
[7]
  EC50: 73 nM
[9]
  selectivity ratio: 306
[11]
  EC50: > 22300 nM
[12]
  selectivity ratio: 50
[13]
  selectivity ratio: 566
[14]
  EC50: 36 nM
[23]
  Ratio IC50: 1.87
[15]
  selectivity ratio: 622
[17]
  EC50: 39 nM
[18]
  EC50: 12 nM
[19]
  EC50: 22.1 nM
[20]
  selectivity ratio: 543

## Cc1cc(C#N)cc(C)c1Oc1nc(NC2CCN(Cc3ccncc3)CC2)nc2ccsc12
[1]
  selectivity ratio: 2090
[2]
  EC50: 130 nM
[21]
  IC50: 1300 nM
[3]
  EC50: 55.3 nM
[4]
  selectivity ratio: 159
[5]
  selectivity ratio: 2000
[22]
  IC50: 3740 nM
[6]
  CC50 at 120 h: 20600 nM
[7]
  EC50: 81.6 nM
[9]
  selectivity ratio: 253
[11]
  EC50: > 20600 nM
[12]
  selectivity ratio: 32
[13]
  selectivity ratio: 489
[14]
  EC50: 42.7 nM
[23]
  Ratio IC50: 2.87
[15]
  selectivity ratio: 483
[17]
  EC50: 42.2 nM
[18]
  EC50: 9.9 nM
[19]
  EC50: 10.3 nM
[20]
  selectivity ratio: 373
